ChEMBL document CHEMBL1138570, “2-Acylhydrazino-5-arylpyrrole derivatives: synthesis and antifungal activity evaluation” (Eur J Med Chem, 2009)
≈ marks a conversion by molar mass, not a printed value.

Columns and labels:
Candida albicans [1] = assay: Antimicrobial activity against Candida albicans ATCC 10231 by broth microdilution method; assay type: functional
Outline: (§1)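 MIC by NCCLS broth microdilution. Medium was RPMI 1640 with L-glutamine, buffered with 0.165 M MOPS at pH 7.0. Twofold drug dilutions ran 0.008–200 mg/L. Inoculum was set spectrophotometrically to 10⁶ CFU/mL, then diluted in medium to 2 ×10⁴ cells/mL. Plates were incubated overnight at 35 °C in humid air, agitated, and read visually and at 450 nm.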

Nakaseomyces glabratus [2] = assay: Antimicrobial activity against Candida glabrata by broth microdilution method; assay type: functional; outline: as §1
Candida parapsilosis [3] = assay: Antimicrobial activity against Candida parapsilosis by broth microdilution method; assay type: functional; conditions: Lodderomyces parapsilosis; outline: as §1
Pichia kudriavzevii [4] = assay: Antimicrobial activity against Candida krusei by broth microdilution method; assay type: functional; outline: as §1
Candida albicans [5] = assay: Antimicrobial activity against Candida albicans ATCC 10231 after 72 hrs by broth microdilution method; assay type: functional; conditions: ATCC 10231, 72 h
Outline: (§2)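 MFC: after MIC reading, a sample from each well was plated on Sabouraud dextrose agar and incubated 72 h at 35 °C. MFC was taken as the minimum concentration killing >99% of the original inoculum. The MIC step was NCCLS broth microdilution in MOPS-buffered RPMI 1640 (pH 7.0), with 2 ×10⁴ cells/mL, overnight at 35 °C.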

Nakaseomyces glabratus [6] = assay: Antimicrobial activity against Candida glabrata after 72 hrs by broth microdilution method; assay type: functional; outline: as §2
Candida parapsilosis [7] = assay: Antimicrobial activity against Candida parapsilosis after 72 hrs by broth microdilution method; assay type: functional; conditions: Lodderomyces parapsilosis; outline: as §2
Pichia kudriavzevii [8] = assay: Antimicrobial activity against Candida krusei after 72 hrs by broth microdilution method; assay type: functional; outline: as §2
[9] = Toxicity against human MCF7 cells assessed as growth inhibition at 10 uM; assay type: cell-based; conditions: read-out: GI
[10] = Toxicity against human H460 cells assessed as growth inhibition at 10 uM; assay type: cell-based; conditions: NCI-H460 cells, read-out: GI
[11] = Toxicity against human SF268 cells assessed as growth inhibition at 10 uM; assay type: cell-based; conditions: SF-268 cells, read-out: GI

Row | Compound | MIC (Candida albicans [1]) | MIC (Nakaseomyces glabratus [2]) | MIC (Candida parapsilosis [3]) | MIC (Pichia kudriavzevii [4]) | MFC (Candida albicans [5]) | MFC (Nakaseomyces glabratus [6]) | MFC (Candida parapsilosis [7]) | MFC (Pichia kudriavzevii [8]) | inhibition at 10 µM [9] | inhibition at 10 µM [10] | inhibition at 10 µM [11]
1 | CCC(=O)NNc1[nH]c(-c2ccc(OC)cc2)cc1C(=O)OC | 3.12 µg/mL (≈ 9.83 µM) | 6.25 µg/mL (≈ 19.7 µM) | 3.12 µg/mL (≈ 9.83 µM) | 6.25 µg/mL (≈ 19.7 µM) | 3.12 µg/mL (≈ 9.83 µM) | 12.5 µg/mL (≈ 39.4 µM) | 12.5 µg/mL (≈ 39.4 µM) | 6.25 µg/mL (≈ 19.7 µM) |  |  | 
2 | CCOC(=O)NNc1[nH]c(-c2ccccc2)cc1C(=O)OC | 3.12 µg/mL (≈ 10.3 µM) | 3.12 µg/mL (≈ 10.3 µM) | 3.12 µg/mL (≈ 10.3 µM) | 6.25 µg/mL (≈ 20.6 µM) | 6.25 µg/mL (≈ 20.6 µM) | 12.5 µg/mL (≈ 41.2 µM) | 12.5 µg/mL (≈ 41.2 µM) | 25 µg/mL (≈ 82.4 µM) |  |  | 
3 | CCOC(=O)NNc1[nH]c(-c2ccc(OC)cc2)cc1C(=O)OC | 3.12 µg/mL (≈ 9.36 µM) | 12.5 µg/mL (≈ 37.5 µM) | 25 µg/mL (≈ 75 µM) | 50 µg/mL (≈ 150 µM) | 6.25 µg/mL (≈ 18.7 µM) | 50 µg/mL (≈ 150 µM) | > 100 µg/mL | > 100 µg/mL |  |  | 
4 | COCCC(=O)NNc1[nH]c(-c2ccccc2)cc1C(=O)OC | 6.25 µg/mL (≈ 19.7 µM) | 6.25 µg/mL (≈ 19.7 µM) | 12.5 µg/mL (≈ 39.4 µM) | 12.5 µg/mL (≈ 39.4 µM) | 12.5 µg/mL (≈ 39.4 µM) | 25 µg/mL (≈ 78.8 µM) | 100 µg/mL (≈ 315 µM) | 25 µg/mL (≈ 78.8 µM) |  |  | 
5 | COCCC(=O)NNc1[nH]c(-c2ccccc2)cc1C#N | 6.25 µg/mL (≈ 22 µM) | 3.25 µg/mL (≈ 11.4 µM) | 6.25 µg/mL (≈ 22 µM) | 6.25 µg/mL (≈ 22 µM) | 6.25 µg/mL (≈ 22 µM) | 12.5 µg/mL (≈ 44 µM) | 25 µg/mL (≈ 87.9 µM) | 12.5 µg/mL (≈ 44 µM) |  |  | 
6 | COC(=O)c1cc(-c2ccccc2)[nH]c1NNC(C)=O | 3.12 µg/mL (≈ 11.4 µM) | 6.25 µg/mL (≈ 22.9 µM) | 6.25 µg/mL (≈ 22.9 µM) | 12.5 µg/mL (≈ 45.7 µM) | 6.25 µg/mL (≈ 22.9 µM) | 25 µg/mL (≈ 91.5 µM) | 25 µg/mL (≈ 91.5 µM) | 12.5 µg/mL (≈ 45.7 µM) |  |  | 
7 | COC(=O)c1cc(-c2ccc(OC)cc2)[nH]c1NNC(C)=O | 3.12 µg/mL (≈ 10.3 µM) | 3.12 µg/mL (≈ 10.3 µM) | 3.12 µg/mL (≈ 10.3 µM) | 3.12 µg/mL (≈ 10.3 µM) | 3.12 µg/mL (≈ 10.3 µM) | 12.5 µg/mL (≈ 41.2 µM) | 6.25 µg/mL (≈ 20.6 µM) | 6.25 µg/mL (≈ 20.6 µM) | 0% | 0% | 0%
8 | CCC(=O)NNc1[nH]c(-c2ccc(OC)cc2)cc1C#N | 0.39 µg/mL (≈ 1.37 µM) | 0.78 µg/mL (≈ 2.74 µM) | 0.78 µg/mL (≈ 2.74 µM) | 0.78 µg/mL (≈ 2.74 µM) | 6.25 µg/mL (≈ 22 µM) | 12.5 µg/mL (≈ 44 µM) | 12.5 µg/mL (≈ 44 µM) | 12.5 µg/mL (≈ 44 µM) | 4.6% | 0% | 2.1%
9 | COc1ccc(-c2cc(C#N)c(NNC(C)=O)[nH]2)cc1 | 1.56 µg/mL (≈ 5.77 µM) | 3.12 µg/mL (≈ 11.5 µM) | 3.12 µg/mL (≈ 11.5 µM) | 1.56 µg/mL (≈ 5.77 µM) | 6.25 µg/mL (≈ 23.1 µM) | 12.5 µg/mL (≈ 46.2 µM) | 6.25 µg/mL (≈ 23.1 µM) | 3.12 µg/mL (≈ 11.5 µM) | 0% | 0% | 0%
10 | CCOC(=O)NNc1[nH]c(-c2ccc(OC)cc2)cc1C#N | 3.12 µg/mL (≈ 10.4 µM) | 12.5 µg/mL (≈ 41.6 µM) | 25 µg/mL (≈ 83.2 µM) | 25 µg/mL (≈ 83.2 µM) | 3.12 µg/mL (≈ 10.4 µM) | 50 µg/mL (≈ 166 µM) | 100 µg/mL (≈ 333 µM) | 50 µg/mL (≈ 166 µM) | 0.9% | 31% | 0%
11 | COCC(=O)NNc1[nH]c(-c2ccc(OC)cc2)cc1C#N | 6.25 µg/mL (≈ 20.8 µM) | 25 µg/mL (≈ 83.2 µM) | 6.25 µg/mL (≈ 20.8 µM) | 6.25 µg/mL (≈ 20.8 µM) | 6.25 µg/mL (≈ 20.8 µM) | 50 µg/mL (≈ 166 µM) | 12.5 µg/mL (≈ 41.6 µM) | 12.5 µg/mL (≈ 41.6 µM) |  |  | 
12 | COCCC(=O)NNc1[nH]c(-c2ccc(OC)cc2)cc1C(=O)OC | 6.25 µg/mL (≈ 18 µM) | 6.25 µg/mL (≈ 18 µM) | 6.25 µg/mL (≈ 18 µM) | 6.25 µg/mL (≈ 18 µM) | 6.25 µg/mL (≈ 18 µM) | 25 µg/mL (≈ 72 µM) | 12.5 µg/mL (≈ 36 µM) | 25 µg/mL (≈ 72 µM) |  |  | 
13 | CCC(=O)NNc1[nH]c(-c2ccccc2)cc1C(=O)OC | 3.12 µg/mL (≈ 10.9 µM) | 6.25 µg/mL (≈ 21.8 µM) | 6.25 µg/mL (≈ 21.8 µM) | 12.5 µg/mL (≈ 43.5 µM) | 6.25 µg/mL (≈ 21.8 µM) | 25 µg/mL (≈ 87 µM) | 12.5 µg/mL (≈ 43.5 µM) | 25 µg/mL (≈ 87 µM) |  |  | 
14 | COCCC(=O)NNc1[nH]c(-c2ccc(OC)cc2)cc1C#N | 3.12 µg/mL (≈ 9.93 µM) | 6.25 µg/mL (≈ 19.9 µM) | 6.25 µg/mL (≈ 19.9 µM) | 3.12 µg/mL (≈ 9.93 µM) | 6.25 µg/mL (≈ 19.9 µM) | 12.5 µg/mL (≈ 39.8 µM) | 12.5 µg/mL (≈ 39.8 µM) | 6.25 µg/mL (≈ 19.9 µM) |  |  | 
15 | C[C@@H]1[C@H](O)[C@@H](C)/C=C/C=C/C=C/C=C/C=C/C=C/C=C/[C@H](O[C@@H]2O[C@H](C)[C@@H](O)[C@H](N)[C@@H]2O)C[C@@H]2O[C@](O)(C[C@@H](O)C[C@@H](O)[C@H](O)CC[C@@H](O)C[C@@H](O)CC(=O)O[C@H]1C)C[C@H](O)[C@H]2C(=O)O [AMPHOTERICIN B] | 0.39 µg/mL (≈ 0.422 µM) | 0.78 µg/mL (≈ 0.844 µM) | 0.78 µg/mL (≈ 0.844 µM) | 0.78 µg/mL (≈ 0.844 µM) | 0.78 µg/mL (≈ 0.844 µM) | 1.56 µg/mL (≈ 1.69 µM) | 1.56 µg/mL (≈ 1.69 µM) | 1.56 µg/mL (≈ 1.69 µM) |  |  | 
16 | OC(Cn1cncn1)(Cn1cncn1)c1ccc(F)cc1F [FLUCONAZOLE] | 0.78 µg/mL (≈ 2.55 µM) | 12.5 µg/mL (≈ 40.8 µM) | 0.39 µg/mL (≈ 1.27 µM) | 25 µg/mL (≈ 81.6 µM) | > 100 µg/mL | > 100 µg/mL | > 100 µg/mL | 50 µg/mL (≈ 163 µM) |  |  | 
